Experimental data from ChEMBL document CHEMBL4312003, “Optimization of biaryloxazolidinone as promising antibacterial agents against antibiotic-susceptible and antibiotic-resistant gram-positive bacteria” (Eur J Med Chem, 2020).
In brackets after ≈: the same amount, converted by molar mass.

Tests used:
[1] = Solubility of compound in water by UV spectrophotometric analysis; assay type: physicochemical
[2] = test system: Enterococcus faecalis; experiment: Potency index, ratio of rade-zolid MIC to compound MIC for antibacterial activity against linezolid-resistant Enterococcus faecalis by CLSI protocol based broth liquid microdilution method; assay type: functional
[3] = test system: Enterococcus faecium; experiment: Antibacterial activity against clinical isolates of vancomycin-resistant Enterococcus faecium assessed as complete reduction in bacterial cell growth by CLSI protocol based broth liquid microdilution method; assay type: functional
Outline: (§1)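 Broth liquid microdilution per CLSI guidelines; isolates identified on an automated MicroScan system before testing. MIC taken as lowest concentration giving total inhibition of bacterial growth, reported in μg/mL. S. aureus ATCC29213 run as the control strain.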

[4] = Stability in simulated gastric acid assessed as compound remaining at pH 1.2 incubated for 2 hrs; assay type: ADME; conditions: read-out: Stability
[5] = test system: Staphylococcus aureus; experiment: Potency index, ratio of rade-zolid MIC to compound MIC for antibacterial activity against methicillin-sensitive Staphylococcus aureus by CLSI protocol based broth liquid microdilution method; assay type: functional
[6] = Stability in human liver microsomes assessed as compound remaining at 1.5 uM preincubated for 5 mins with NADPH and measured after 45 mins by LC/MS analysis; assay type: ADME, Microsome; conditions: liver microsomes, read-out: Stability
Outline: (§2)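 Compound solution at 1.5 µM with 0.75 mg/mL microsomes (before NADPH addition) was preincubated 5 min at 37 °C. Reactions were started with NADPH (6 mM stock). Samples were quenched with acetonitrile containing internal standard at 0, 5, 15, 30 and 45 min, then centrifuged, and the supernatant was diluted with water for LC/MS. Runs were in duplicate. T1/2 = ln2/k from the log-linear slope, and CLint was derived from T1/2.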

[7] = test system: Enterococcus faecalis; experiment: Antibacterial activity against clinical isolates of linezolid-resistant Enterococcus faecalis assessed as complete reduction in bacterial cell growth by CLSI protocol based broth liquid microdilution method; assay type: functional; outline: as §1
[8] = test system: HepG2; experiment: Cytotoxicity against human HepG2 cells assessed as reduction in cell viability incubated for 48 hrs by MTT assay; assay type: cell-based; conditions: HepG2, 48 h
Outline: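 HepG2 cells were grown in RPMI1640 with 10% FBS and plated at about 4×10^4 cells/well in MEM. After 24 h at 37 °C in 5% CO2, compounds were added at the indicated final concentrations for 48 h. MTT was added (0.5 mg/mL final) for 4 h at 37 °C and the formazan dissolved in DMSO. Absorbance was read at 492 nm (630 nm reference). Each compound was tested three times; IC50 given as mean ± SD.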

[9] = Stability in human liver microsomes assessed as intrinsic clearance at 1.5 uM preincubated for 5 mins with NADPH and measured after 45 mins by LC/MS analysis; assay type: ADME, Microsome; conditions: read-out: CLH; outline: as §2
[10] = test system: Enterococcus faecium; experiment: Antibacterial activity against vancomycin-resistant Enterococcus faecium assessed as complete reduction in bacterial cell growth by CLSI protocol based broth liquid microdilution method; assay type: functional; outline: as §1
[11] = test system: Staphylococcus aureus; experiment: Antibacterial activity against clinical isolates of methicillin-sensitive Staphylococcus aureus assessed as reduction in bacterial cell growth by CLSI protocol based broth microdilution method; assay type: functional; outline: as §1
[12] = test system: Enterococcus faecium; experiment: Potency index, ratio of rade-zolid MIC to compound MIC for antibacterial activity against vancomycin-resistant Enterococcus faecium by CLSI protocol based broth liquid microdilution method; assay type: functional
[13] = target: T1, MAO-A (Homo sapiens, UniProt P21397); experiment: Inhibition of recombinant human MAO-A (active motif 31502) at 30 uM using luciferin as substrate incubated for 15 mins followed by substrate addition and measured after 60 mins by luminescence based method relative to control; conditions: probe luciferin
T1 sequence (P21397 whole entry): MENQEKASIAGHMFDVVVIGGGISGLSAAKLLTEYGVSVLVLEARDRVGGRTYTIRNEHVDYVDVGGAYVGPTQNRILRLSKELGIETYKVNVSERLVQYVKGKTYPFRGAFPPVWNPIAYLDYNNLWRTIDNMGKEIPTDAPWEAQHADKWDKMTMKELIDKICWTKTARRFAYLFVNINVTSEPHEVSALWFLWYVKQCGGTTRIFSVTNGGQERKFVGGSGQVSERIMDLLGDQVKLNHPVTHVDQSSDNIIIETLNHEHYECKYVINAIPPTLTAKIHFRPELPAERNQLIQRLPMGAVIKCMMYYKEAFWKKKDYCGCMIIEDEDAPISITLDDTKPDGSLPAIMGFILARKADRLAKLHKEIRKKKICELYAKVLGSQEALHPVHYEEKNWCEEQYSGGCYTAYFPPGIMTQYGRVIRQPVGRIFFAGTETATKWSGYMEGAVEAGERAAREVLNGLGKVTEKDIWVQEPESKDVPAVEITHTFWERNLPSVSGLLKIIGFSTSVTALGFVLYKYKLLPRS
Outline: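 Recombinant human MAO-A was measured with the MAO-Glo kit, modified. Compounds were in DMSO (1% DMSO final) and preincubated with enzyme 15 min at room temperature. Luciferin-derivative substrate was then added and the reaction run 60 min at room temperature. Luciferase detection reagent was added for 20 min and luminescence read. Buffer without enzyme served as the 100% inhibition control; DMSO alone as the no-inhibition control. Percent inhibition = (Max − signal)/(Max − Min)×100.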

[14] = test system: Staphylococcus aureus; experiment: Antibacterial activity against Staphylococcus aureus ATCC 29213 assessed as complete reduction in bacterial cell growth by CLSI protocol based broth liquid microdilution method; assay type: functional; outline: as §1
[15] = test system: Staphylococcus aureus; experiment: Antibacterial activity against clinical isolates of methicillin-resistant Staphylococcus aureus assessed as complete reduction in bacterial cell growth by CLSI protocol based broth liquid microdilution method; assay type: functional; outline: as §1
[16] = Stability in simulated gastric acid assessed as compound remaining at pH 1.2 incubated for 0.5 hrs; assay type: ADME; conditions: read-out: Stability
[17] = Stability in simulated gastric acid assessed as compound remaining at pH 1.2 incubated for 1.5 hrs; assay type: ADME; conditions: read-out: Stability
[18] = test system: Staphylococcus aureus; experiment: Potency index, ratio of rade-zolid MIC to compound MIC for antibacterial activity against Staphylococcus aureus ATCC 29213 by CLSI protocol based broth liquid microdilution method; assay type: functional
[19] = test system: Enterococcus faecalis; experiment: Antibacterial activity against linezolid-resistant Enterococcus faecalis assessed as complete reduction in bacterial cell growth by CLSI protocol based broth liquid microdilution method; assay type: functional; outline: as §1
[20] = Stability in simulated gastric acid assessed as compound remaining at pH 1.2 incubated for 1 hr; assay type: ADME; conditions: read-out: Stability
[21] = test system: Staphylococcus aureus; experiment: Antibacterial activity against methicillin-resistant Staphylococcus aureus assessed as complete reduction in bacterial cell growth by CLSI protocol based broth liquid microdilution method; assay type: functional; outline: as §1
[22] = test system: Staphylococcus aureus; experiment: Antibacterial activity against methicillin-sensitive Staphylococcus aureus assessed as complete reduction in bacterial cell growth by CLSI protocol based broth liquid microdilution method; assay type: functional; outline: as §1
[23] = Stability in human liver microsomes assessed as half life at 1.5 uM preincubated for 5 mins with NADPH and measured after 45 mins by LC/MS analysis; assay type: ADME, Microsome; conditions: liver microsomes; outline: as §2
[24] = Drug metabolism in rat plasma assessed as 4-[4-[(5S)-5-(acetamidomethyl)-2-oxo-oxazolidin-3-yl]-2-fluoro-phenyl]benzoic acid formation administered vig ig route measured by UPLC-QTOF/MS analysis; assay type: ADME; conditions: po
[25] = Drug metabolism in rat plasma assessed as N-[[(5S)-3-[3-fluoro-4-[3-hydroxy-4-[(E)-(4-methylpiperazin-1-yl)iminomethyl]phenyl]phenyl]-2-oxo-oxazolidin-5-yl]methyl]acetamide formation administered vig ig route measured by UPLC-QTOF/MS analysis; assay type: ADME; conditions: po
[26] = Drug metabolism in rat plasma assessed as N-[[(5S)-3-[3-fluoro-4-(4-formylphenyl)phenyl]-2-oxo-oxazolidin-5-yl]methyl]acetamide formation administered vig ig route measured by UPLC-QTOF/MS analysis; assay type: ADME; conditions: po
[27] = Drug metabolism in rat plasma assessed as N-[[(5S)-3-[3-fluoro-4-[4-[(E)-piperazin-1-yliminomethyl]phenyl]phenyl]-2-oxo-oxazolidin-5-yl]methyl]acetamide formation administered vig ig route measured by UPLC-QTOF/MS analysis; assay type: ADME; conditions: po
[28] = Metabolic stability in rat assessed as half life measured after intragastric administration; assay type: ADME; conditions: in vivo, po

Row | SMILES | solubility [1] [µg/mL] | MIC [3] [µg/mL] | MIC [7] [µg/mL] | MIC [10] [µg/mL] | MIC [11] [µg/mL] | inhibition at 1 h, 30 µM [13] [%] | MIC [14] [µg/mL] | MIC [15] [µg/mL] | MIC [19] [µg/mL] | MIC [21] [µg/mL] | MIC [22] [µg/mL] | further results
1 | CC(=O)NC[C@H]1CN(c2ccc(-c3ccc(/C=N/N4CCN(C)CC4)nc3)c(F)c2)C(=O)O1 | 63 (≈ 139 µM) | 0.25 to 0.5 (≈ 0.55 to 1.1 µM) | 0.25 to 0.5 (≈ 0.55 to 1.1 µM) | 0.25 (≈ 0.55 µM) | 2 (≈ 4.4 µM) | 79 | 0.125 (≈ 0.275 µM) | 2 (≈ 4.4 µM) | 0.25 (≈ 0.55 µM) | 0.125 (≈ 0.275 µM) | 0.125 (≈ 0.275 µM) | Ratio [2]: 2 - 4; remaining at 2 h [4]: 95.8%; Ratio [5]: 2 - 4; remaining at 0.75 h, 1.5 µM [6]: 74.9%; IC50 [8]: > 25 µM; CLint scaled at 1.5 µM [9]: 17.2 mL/min/kg; Ratio [12]: 2 - 4; remaining at 0.5 h [16]: 98.3%; remaining at 1.5 h [17]: 96.2%; Ratio [18]: 2 - 4; remaining at 1 h [20]: 96.8%; half-life at 1.5 µM [23]: 101 min
2 | COC(=O)N1CCN(/N=C/c2ccc(-c3ccc(N4C[C@H](CNC(C)=O)OC4=O)cc3F)cc2O)CC1 | – | 2 (≈ 3.89 µM) | 2 (≈ 3.89 µM) | 0.5 (≈ 0.974 µM) | 2 (≈ 3.89 µM) | – | 0.5 (≈ 0.974 µM) | 2 (≈ 3.89 µM) | 0.5 (≈ 0.974 µM) | 0.5 (≈ 0.974 µM) | 0.5 (≈ 0.974 µM) | –
3 | CC(=O)NC[C@H]1CN(c2ccc(-c3ccc(/C=N/N4CCN(C)CC4)cc3)c(F)c2)C(=O)O1 | 11.9 (≈ 26.2 µM) | – | – | – | – | – | – | – | – | – | – | Drug metabolism [24]: Metabolite_Detected; Drug metabolism [25]: Metabolite_Detected; Drug metabolism [26]: Metabolite_Detected; Drug metabolism [27]: Metabolite_Detected; half-life [28]: 162 min
4 | CC(=O)NC[C@H]1CN(c2ccc(-c3ccc(/C=N/N4CC[S+]([O-])CC4)c(O)c3)c(F)c2)C(=O)O1 | – | 0.5 (≈ 1.02 µM) | 0.5 (≈ 1.02 µM) | 0.25 (≈ 0.512 µM) | 0.5 (≈ 1.02 µM) | 88 | 0.25 (≈ 0.512 µM) | 0.5 to 1 (≈ 1.02 to 2.05 µM) | 0.25 (≈ 0.512 µM) | 0.125 (≈ 0.256 µM) | 0.25 (≈ 0.512 µM) | –
